Blank lines part the entries; values can stand above or below the molecule they belong to.
How the values were obtained:
[1] = molecular target: Metabotropic glutamate receptor 5 (Rattus norvegicus, UniProt P31424); assay: Displacement of [3H]M-MPEP from mGluR5 in Sprague-Dawley rat brain membranes (cerebellum removed) after 45 mins by liquid scintillation counting
Plasma [2] = assay: Metabolic stability in human plasma after 120 mins by UPLC analysis; assay type: ADME, cell-free; conditions: 2 h
Method in brief: (§1)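 [18F] tracer in ethanol added to human or rat plasma and incubated at 37 °C for 120 min. Aliquots taken at 0, 30, 60, 90 and 120 min into ice-cold acetonitrile, centrifuged (5000g, 4 °C, 10 min), and supernatant analysed by radio-UPLC.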

[3] = Lipophilicity, log D of the compound at pH 7.4 by shake flask method; assay type: physicochemical; conditions: buffer
Method in brief: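 Shake-flask log D (n = 5): [18F] tracer (80 kBq) added to 0.5 mL 1-octanol and 0.5 mL phosphate buffer pH 7.4, each pre-saturated with the other. Mixed 15 min, centrifuged at 5000g for 5 min, and radioactivity in each phase gamma-counted.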

Brain = assay: Drug uptake in Sprague-Dawley rat brain slices at 0.5 to 5 nM after 45 mins by autoradiography in presence of 500 nM of ABP688; assay type: ADME, tissue-based; conditions: 0.75 h, 0.005 µM
Method in brief: (§2)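 Frozen rat brain slices thawed 30 min at rt, preincubated 10 min at 4 °C in HEPES–BSA buffer pH 7.4, then covered with 0.5 or 5 nM [18F] tracer for 45 min at rt in a humid chamber. Blocking was by co-incubation with excess unlabeled ABP688. Washes were 3×3 min in HEPES buffer and 2×5 s in water at 4 °C, followed by 40 min drying and 7 min phosphor-plate exposure.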

Striatum = assay: Drug uptake in Sprague-Dawley rat striatum at 0.5 to 5 nM after 45 mins by autoradiography; assay type: ADME, tissue-based; conditions: 0.75 h, 0.005 µM
Method in brief: as §2

[4] = Metabolic stability in rat liver microsomes assessed as compound remaining after 60 mins by UPLC analysis; assay type: ADME, Microsome; conditions: read-out: Stability
Method in brief: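 Pooled rat liver microsomes (0.52 mg/mL protein). Tracer (20–50 nM) preincubated 5 min with 10 mM NADPH in 0.1 M phosphate pH 7.4 at 37 °C before microsomes were added; testosterone served as positive control and boiled microsomes as negative control. Reactions quenched with ice-cold acetonitrile at 0, 15, 30 and 60 min, centrifuged, and supernatant run by UPLC.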

Hippocampus = assay: Drug uptake in Sprague-Dawley rat hippocampus at 0.5 to 5 nM after 45 mins by autoradiography; assay type: ADME, tissue-based; conditions: 0.75 h, 0.005 µM
Method in brief: as §2

Plasma [5] = assay: Metabolic stability in rat plasma after 120 mins by UPLC analysis; assay type: ADME, cell-free; conditions: 2 h
Method in brief: as §1

Cortex = assay: Drug uptake in Sprague-Dawley rat cortex at 0.5 to 5 nM after 45 mins by autoradiography; assay type: ADME, tissue-based; conditions: 0.75 h, 0.005 µM
Method in brief: as §2

Metabotropic glutamate receptor 5, sequence (P31424 whole entry): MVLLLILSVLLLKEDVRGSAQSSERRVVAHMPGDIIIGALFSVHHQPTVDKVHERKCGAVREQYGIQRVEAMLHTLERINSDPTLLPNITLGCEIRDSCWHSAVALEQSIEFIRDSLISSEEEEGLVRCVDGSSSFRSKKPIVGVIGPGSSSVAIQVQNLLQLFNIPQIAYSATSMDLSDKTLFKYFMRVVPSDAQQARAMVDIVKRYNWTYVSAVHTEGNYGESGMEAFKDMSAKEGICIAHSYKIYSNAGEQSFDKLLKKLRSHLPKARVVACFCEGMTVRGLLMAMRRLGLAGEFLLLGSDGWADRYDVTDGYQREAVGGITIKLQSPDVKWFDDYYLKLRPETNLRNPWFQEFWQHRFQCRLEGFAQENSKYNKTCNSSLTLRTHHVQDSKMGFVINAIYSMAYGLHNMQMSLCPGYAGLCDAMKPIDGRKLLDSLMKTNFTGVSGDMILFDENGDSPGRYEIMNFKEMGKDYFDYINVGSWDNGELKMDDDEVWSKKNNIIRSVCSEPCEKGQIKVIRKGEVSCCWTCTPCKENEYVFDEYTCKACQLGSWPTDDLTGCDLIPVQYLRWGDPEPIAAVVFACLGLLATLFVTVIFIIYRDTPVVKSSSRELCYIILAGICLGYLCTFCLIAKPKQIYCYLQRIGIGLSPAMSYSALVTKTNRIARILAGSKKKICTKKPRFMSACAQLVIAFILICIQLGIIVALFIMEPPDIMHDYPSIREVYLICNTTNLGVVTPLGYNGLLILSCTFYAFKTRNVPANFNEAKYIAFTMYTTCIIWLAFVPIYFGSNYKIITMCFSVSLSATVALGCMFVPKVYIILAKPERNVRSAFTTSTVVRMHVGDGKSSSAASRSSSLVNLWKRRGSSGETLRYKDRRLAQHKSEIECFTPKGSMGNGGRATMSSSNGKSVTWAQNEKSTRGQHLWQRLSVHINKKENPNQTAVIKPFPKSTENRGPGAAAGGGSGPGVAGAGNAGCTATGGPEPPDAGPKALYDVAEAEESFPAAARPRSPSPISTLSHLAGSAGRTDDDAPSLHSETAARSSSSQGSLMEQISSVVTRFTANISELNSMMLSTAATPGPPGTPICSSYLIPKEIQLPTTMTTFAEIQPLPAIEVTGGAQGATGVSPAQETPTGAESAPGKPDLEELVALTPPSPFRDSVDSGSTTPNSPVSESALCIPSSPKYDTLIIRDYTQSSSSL

- Ki [1]: 5.5 nM
SMILES: CO/N=C1/C=C(C#Cc2csc(CF)n2)CCC1

- Ki [1]: 20.3 nM
SMILES: CO/N=C1/C=C(C#Cc2nccs2)CCC1

- Ki [1]: 36 nM
SMILES: FCCOCCO/N=C1/C=C(C#Cc2cscn2)CCC1

- Ki [1]: 21.9 nM
SMILES: Cc1nc(C#CC2=C/C(=N/OCCOCCF)CCC2)cs1

- Stability (Plasma [2]): Stable
- logD [3]: 1.6
- Drug uptake (Brain): Not Active
- Drug uptake (Striatum): Active
- remaining at 1 h [4]: 93%
- Drug uptake (Hippocampus): Active
- Stability (Plasma [5]): Stable
- Drug uptake (Cortex): Active
SMILES: CO/N=C1/C=C(C#Cc2csc(C[18F])n2)CCC1
